Source: ChEMBL document CHEMBL3779826, “Converting maslinic acid into an effective inhibitor of acylcholinesterases” (Eur J Med Chem, 2015)
pIC50, pKi: −log10 of the molar value.

Columns and labels:
Acetylcholinesterase = Acetylcholinesterase (Electrophorus electricus, UniProt O42275); assay: Inhibition of Electrophorus electricus AChE using acetylthiocholine iodide as substrate preincubated for 20mins before the addition of substrate by Ellman's method; settings: for pKi: read-out: Ki
Cholinesterase = Cholinesterase (Equus caballus, UniProt P81908); assay: Inhibition of equine serum BChE using butyrylthiocholine iodide as substrate preincubated for 20mins before the addition of substrate by Ellman's method; settings: for pKi: read-out: Ki
Sequence of Cholinesterase (P81908 whole entry): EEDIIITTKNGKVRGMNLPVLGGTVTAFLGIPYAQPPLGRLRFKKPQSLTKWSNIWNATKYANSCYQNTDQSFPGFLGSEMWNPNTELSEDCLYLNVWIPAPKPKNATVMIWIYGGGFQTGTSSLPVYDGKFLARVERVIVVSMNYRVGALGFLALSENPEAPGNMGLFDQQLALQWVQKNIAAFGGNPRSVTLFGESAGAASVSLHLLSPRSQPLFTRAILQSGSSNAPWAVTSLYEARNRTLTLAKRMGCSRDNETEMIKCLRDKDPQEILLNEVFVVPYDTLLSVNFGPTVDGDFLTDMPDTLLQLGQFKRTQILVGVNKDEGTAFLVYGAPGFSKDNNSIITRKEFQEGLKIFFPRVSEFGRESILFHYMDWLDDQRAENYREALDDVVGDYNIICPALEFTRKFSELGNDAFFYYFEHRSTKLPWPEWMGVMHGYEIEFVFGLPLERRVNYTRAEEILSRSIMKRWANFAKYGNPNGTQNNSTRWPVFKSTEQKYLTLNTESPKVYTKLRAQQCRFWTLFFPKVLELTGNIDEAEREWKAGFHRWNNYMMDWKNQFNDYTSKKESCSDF

[1] = target: Acetylcholinesterase (Electrophorus electricus) (UniProt O42275); assay: Mixed type inhibition of Electrophorus electricus AChE by Lineweaver-Burk plot analysis
Sequence of Acetylcholinesterase (Electrophorus electricus) (O42275 24-633 limits assumed): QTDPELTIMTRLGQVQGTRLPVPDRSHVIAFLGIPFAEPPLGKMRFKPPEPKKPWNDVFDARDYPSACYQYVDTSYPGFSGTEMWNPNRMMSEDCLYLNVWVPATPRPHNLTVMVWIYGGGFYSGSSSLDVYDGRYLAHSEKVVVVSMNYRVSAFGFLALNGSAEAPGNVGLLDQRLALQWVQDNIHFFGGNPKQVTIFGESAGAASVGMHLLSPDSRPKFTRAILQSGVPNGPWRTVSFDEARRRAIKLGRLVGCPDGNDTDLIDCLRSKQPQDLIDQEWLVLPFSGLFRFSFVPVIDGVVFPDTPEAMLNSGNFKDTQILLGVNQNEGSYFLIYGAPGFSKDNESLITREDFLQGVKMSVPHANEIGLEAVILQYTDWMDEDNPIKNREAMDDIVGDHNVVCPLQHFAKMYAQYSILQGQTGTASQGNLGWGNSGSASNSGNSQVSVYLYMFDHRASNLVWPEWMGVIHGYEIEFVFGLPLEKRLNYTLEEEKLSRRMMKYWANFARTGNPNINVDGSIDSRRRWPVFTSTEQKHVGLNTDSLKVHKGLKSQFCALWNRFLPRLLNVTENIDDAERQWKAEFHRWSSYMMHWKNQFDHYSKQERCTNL
How it was run: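 Ellman kinetics at 30 °C in pH 8.0 Tris-HCl with DTNB. Enzyme plus inhibitor (3 concentrations and a water blank) was preincubated for 20 min, then ATChI was added at 0.9375, 0.625, 0.325 or 0.1875 mM. A415 was read every minute for 30 min, in triplicate. Mode, Ki and Ki' came from Lineweaver-Burk, Dixon and Cornish-Bowden plots.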

Sequence of Acetylcholinesterase (O42275 whole entry): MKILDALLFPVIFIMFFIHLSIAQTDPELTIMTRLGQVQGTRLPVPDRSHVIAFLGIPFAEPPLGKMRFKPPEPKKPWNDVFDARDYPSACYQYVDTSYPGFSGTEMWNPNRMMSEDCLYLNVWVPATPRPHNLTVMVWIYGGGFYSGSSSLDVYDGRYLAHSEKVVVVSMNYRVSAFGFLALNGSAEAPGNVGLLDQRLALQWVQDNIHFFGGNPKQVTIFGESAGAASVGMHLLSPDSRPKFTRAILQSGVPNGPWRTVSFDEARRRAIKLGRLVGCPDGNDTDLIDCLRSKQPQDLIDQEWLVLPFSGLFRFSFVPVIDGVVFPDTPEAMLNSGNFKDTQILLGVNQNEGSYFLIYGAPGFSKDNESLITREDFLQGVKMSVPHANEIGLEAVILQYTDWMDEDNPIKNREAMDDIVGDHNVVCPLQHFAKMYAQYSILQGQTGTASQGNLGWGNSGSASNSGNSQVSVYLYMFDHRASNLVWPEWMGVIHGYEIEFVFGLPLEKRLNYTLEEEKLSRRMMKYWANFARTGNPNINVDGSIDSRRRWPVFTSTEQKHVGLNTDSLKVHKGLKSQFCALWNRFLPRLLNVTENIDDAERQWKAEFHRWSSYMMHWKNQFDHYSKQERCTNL

Row | Structure (SMILES) | pKi (Acetylcholinesterase) | pKi (Cholinesterase) | pIC50 (Acetylcholinesterase) | further results
1 | CCCCCCCCCCCCOC(=O)[C@]12CCC(C)(C)C[C@H]1C1=CC[C@@H]3[C@@]4(C)C[C@@H](O)[C@H](O)C(C)(C)[C@@H]4CC[C@@]3(C)[C@]1(C)CC2 |  |  |  | Ki (Acetylcholinesterase): ND(Insoluble); Ki (Cholinesterase): ND(Insoluble)
2 | COc1ccc(COC(=O)[C@]23CCC(C)(C)C[C@H]2C2=CC[C@@H]4[C@@]5(C)C[C@@H](O)[C@H](O)C(C)(C)[C@@H]5CC[C@@]4(C)[C@]2(C)CC3)cc1 | 5.19 | < 4.00 |  | Kiuc [1]: 69.6 µM
3 | CC1(C)CC[C@]2(C(=O)OCCCCBr)CC[C@]3(C)C(=CC[C@@H]4[C@@]5(C)C[C@@H](O)[C@H](O)C(C)(C)[C@@H]5CC[C@]43C)[C@@H]2C1 | < 5.00 | < 5.00 |  | 
4 | CCOC(=O)[C@]12CCC(C)(C)C[C@H]1C1=CC[C@@H]3[C@@]4(C)C[C@@H](O)[C@H](O)C(C)(C)[C@@H]4CC[C@@]3(C)[C@]1(C)CC2 | 5.46 | < 4.85 | 5.33 | Kiuc [1]: 4.67 µM
5 | C#CCOC(=O)[C@]12CCC(C)(C)C[C@H]1C1=CC[C@@H]3[C@@]4(C)C[C@@H](O)[C@H](O)C(C)(C)[C@@H]4CC[C@@]3(C)[C@]1(C)CC2 | < 5.00 | < 5.00 |  | 
6 | CC1(C)CC[C@]2(C(=O)NCc3ccccc3)CC[C@]3(C)C(=CC[C@@H]4[C@@]5(C)C[C@@H](O)[C@H](O)C(C)(C)[C@@H]5CC[C@]43C)[C@@H]2C1 | < 5.00 |  |  | 
7 | CC1(C)CC[C@@]2(C(=O)OCc3ccc([N+](=O)[O-])cc3)CC[C@@]3(C)C(=CC[C@H]4[C@]5(C)C[C@H](O)[C@@H](O)C(C)(C)[C@H]5CC[C@@]43C)[C@H]2C1 (single isomer, unassigned) | 5.21 | < 5.40 | 5.13 | Kiuc [1]: 7.22 µM
8 | CC1(C)CC[C@]2(C(=O)OCCCCl)CC[C@]3(C)C(=CC[C@@H]4[C@@]5(C)C[C@@H](O)[C@H](O)C(C)(C)[C@@H]5CC[C@]43C)[C@@H]2C1 | 5.06 | < 5.22 | 5.39 | Kiuc [1]: 3.45 µM
9 | CCNC(=O)[C@]12CCC(C)(C)C[C@H]1C1=CC[C@@H]3[C@@]4(C)C[C@@H](OC(C)=O)[C@H](OC(C)=O)C(C)(C)[C@@H]4CC[C@@]3(C)[C@]1(C)CC2 | < 4.85 | < 4.85 |  | 
10 | COC(=O)[C@]12CCC(C)(C)C[C@H]1C1=CC[C@@H]3[C@@]4(C)C[C@@H](O)[C@H](OS(N)(=O)=O)C(C)(C)[C@@H]4CC[C@@]3(C)[C@]1(C)CC2 | 4.69 | < 4.70 | 4.67 | Kiuc [1]: 38.6 µM
11 | CC1(C)CC[C@]2(C(=O)O)CC[C@]3(C)C(=CC[C@@H]4[C@@]5(C)C[C@@H](OC(=O)CCl)[C@H](OC(=O)CCl)C(C)(C)[C@@H]5CC[C@]43C)[C@@H]2C1 | 4.88 |  | 4.82 | Kiuc [1]: 19.8 µM
12 | CC1(C)CC[C@]2(C(N)=O)CC[C@]3(C)C(=CC[C@@H]4[C@@]5(C)C[C@@H](O)[C@H](O)C(C)(C)[C@@H]5CC[C@]43C)[C@@H]2C1 | < 4.70 | 4.74 |  | pIC50 (Cholinesterase): 4.47
13 | C=CCCOC(=O)[C@]12CCC(C)(C)C[C@H]1C1=CC[C@@H]3[C@@]4(C)C[C@@H](O)[C@H](O)C(C)(C)[C@@H]4CC[C@@]3(C)[C@]1(C)CC2 | 5.48 | < 5.00 | 5.20 | Kiuc [1]: 11.5 µM
14 | C=CCNC(=O)[C@]12CCC(C)(C)C[C@H]1C1=CC[C@@H]3[C@@]4(C)C[C@@H](OC(C)=O)[C@H](OC(C)=O)C(C)(C)[C@@H]4CC[C@@]3(C)[C@]1(C)CC2 | < 4.70 | < 4.70 |  | 
15 | CC(=O)O[C@@H]1C[C@]2(C)[C@H]3CC=C4[C@@H]5CC(C)(C)CC[C@]5(C(=O)O)CC[C@@]4(C)[C@]3(C)CC[C@H]2C(C)(C)[C@H]1OC(C)=O | < 5.00 | < 5.00 |  | 
16 | CC1(C)CC[C@]2(C(=O)OCc3cccc(Cl)c3)CC[C@]3(C)C(=CC[C@@H]4[C@@]5(C)C[C@@H](O)[C@H](O)C(C)(C)[C@@H]5CC[C@]43C)[C@@H]2C1 | < 5.00 | < 5.00 |  | 
17 | C=CCOC(=O)[C@]12CCC(C)(C)C[C@H]1C1=CC[C@@H]3[C@@]4(C)C[C@@H](O)[C@H](O)C(C)(C)[C@@H]4CC[C@@]3(C)[C@]1(C)CC2 | < 4.52 | < 4.52 |  | 
18 | CC1(C)CC[C@]2(C(=O)OCc3ccc(Cl)cc3)CC[C@]3(C)C(=CC[C@@H]4[C@@]5(C)C[C@@H](O)[C@H](O)C(C)(C)[C@@H]5CC[C@]43C)[C@@H]2C1 | < 4.52 | < 4.52 |  | 

Row | Structure (SMILES) | pKi (Acetylcholinesterase) | pKi (Cholinesterase) | pIC50 (Acetylcholinesterase) | further results
19 | C#CCNC(=O)[C@]12CCC(C)(C)C[C@H]1C1=CC[C@@H]3[C@@]4(C)C[C@@H](OC(C)=O)[C@H](OC(C)=O)C(C)(C)[C@@H]4CC[C@@]3(C)[C@]1(C)CC2 | 5.09 | < 4.85 | 4.82 | 
20 | CC(=O)O[C@H]1C[C@]2(C)[C@H]3CC=C4[C@@H]5CC(C)(C)CC[C@]5(C(=O)NCc5ccccc5)CC[C@@]4(C)[C@]3(C)CC[C@H]2C(C)(C)[C@H]1OC(C)=O | < 5.00 |  |  | 
21 | CC1(C)CC[C@]2(C(=O)NCc3ccccc3)CC[C@]3(C)C(=CC[C@@H]4[C@@]5(C)C[C@H](OC(=O)CCl)[C@H](OC(=O)CCl)C(C)(C)[C@@H]5CC[C@]43C)[C@@H]2C1 | 5.20 |  | 4.82 | 
22 | CC1(C)CC[C@]2(C(=O)OCc3ccccc3)CC[C@]3(C)C(=CC[C@@H]4[C@@]5(C)C[C@@H](O)[C@H](O)C(C)(C)[C@@H]5CC[C@]43C)[C@@H]2C1 [BENZYL MASLINATE] | < 4.85 | < 4.85 |  | 
23 | C#CCNC(=O)[C@]12CCC(C)(C)C[C@H]1C1=CC[C@@H]3[C@@]4(C)C[C@@H](O)[C@H](O)C(C)(C)[C@@H]4CC[C@@]3(C)[C@]1(C)CC2 | < 4.70 | < 4.70 |  | 
24 | COC(=O)[C@]12CCC(C)(C)C[C@H]1C1=CC[C@@H]3[C@@]4(C)C[C@@H](OS(N)(=O)=O)[C@H](O)C(C)(C)[C@@H]4CC[C@@]3(C)[C@]1(C)CC2 | < 4.40 | < 4.40 |  | 
25 | CC1(C)CC[C@]2(C(=O)NCc3ccccc3)CC[C@]3(C)C(=CC[C@@H]4[C@@]5(C)C[C@@H](OC(=O)CCl)[C@H](OC(=O)CCl)C(C)(C)[C@@H]5CC[C@]43C)[C@@H]2C1 | 4.60 |  | 4.70 | 
26 | CC1(C)CC[C@]2(C(=O)O)CC[C@]3(C)C(=CC[C@@H]4[C@@]5(C)C[C@H](OC(=O)CCl)[C@H](OC(=O)CCl)C(C)(C)[C@@H]5CC[C@]43C)[C@@H]2C1 | 5.16 |  | 5.18 | Kiuc [1]: 9.36 µM
27 | CC1(C)CC[C@]2(C(=O)OCc3ccc(Br)cc3)CC[C@]3(C)C(=CC[C@@H]4[C@@]5(C)C[C@@H](O)[C@H](O)C(C)(C)[C@@H]5CC[C@]43C)[C@@H]2C1 | < 4.70 | < 4.70 |  | 
28 | CC(=O)O[C@@H]1C[C@]2(C)[C@H]3CC=C4[C@@H]5CC(C)(C)CC[C@]5(C(N)=O)CC[C@@]4(C)[C@]3(C)CC[C@H]2C(C)(C)[C@H]1OC(C)=O | < 4.70 | < 4.70 |  | 
29 | CC(=O)O[C@@H]1C[C@]2(C)[C@H]3CC=C4[C@@H]5CC(C)(C)CC[C@]5(C(=O)NCc5ccccc5)CC[C@@]4(C)[C@]3(C)CC[C@H]2C(C)(C)[C@H]1OC(C)=O | 4.79 |  | 4.53 | Kiuc [1]: 39.4 µM
30 | CCNC(=O)[C@]12CCC(C)(C)C[C@H]1C1=CC[C@@H]3[C@@]4(C)C[C@@H](O)[C@H](O)C(C)(C)[C@@H]4CC[C@@]3(C)[C@]1(C)CC2 | < 4.70 | < 4.70 |  | 
31 | COC(=O)[C@]12CCC(C)(C)C[C@H]1C1=CC[C@@H]3[C@@]4(C)C[C@@H](O)[C@H](O)C(C)(C)[C@@H]4CC[C@@]3(C)[C@]1(C)CC2 [MASLINIC ACID METHYL ESTER] | < 4.30 | < 4.30 |  | 
32 | CC(=O)O[C@H]1C[C@]2(C)[C@H]3CC=C4[C@@H]5CC(C)(C)CC[C@]5(C(=O)O)CC[C@@]4(C)[C@]3(C)CC[C@H]2C(C)(C)[C@H]1OC(C)=O | < 4.70 | < 4.70 |  | 
33 | C=CCNC(=O)[C@]12CCC(C)(C)C[C@H]1C1=CC[C@@H]3[C@@]4(C)C[C@@H](O)[C@H](O)C(C)(C)[C@@H]4CC[C@@]3(C)[C@]1(C)CC2 | < 4.70 | < 4.70 |  | 
34 | CCCNC(=O)[C@]12CCC(C)(C)C[C@H]1C1=CC[C@@H]3[C@@]4(C)C[C@@H](OC(C)=O)[C@H](OC(C)=O)C(C)(C)[C@@H]4CC[C@@]3(C)[C@]1(C)CC2 | < 5.22 | < 5.22 |  | 
35 | CC1(C)CC[C@]2(C(=O)OCCO)CC[C@]3(C)C(=CC[C@@H]4[C@@]5(C)C[C@@H](O)[C@H](O)C(C)(C)[C@@H]5CC[C@]43C)[C@@H]2C1 | < 4.00 | < 4.00 |  | 
36 | CCCCCCCCCCCCCCCCCCOC(=O)[C@]12CCC(C)(C)C[C@H]1C1=CC[C@@H]3[C@@]4(C)C[C@@H](O)[C@H](O)C(C)(C)[C@@H]4CC[C@@]3(C)[C@]1(C)CC2 |  |  |  | Ki (Acetylcholinesterase): ND(Insoluble); Ki (Cholinesterase): ND(Insoluble)
